The source made the active and inactive calls. The rule behind the calls is not given here.
What was measured:
[1] = biological target: T1, 5-hydroxytryptamine receptor 1A (Rattus norvegicus, UniProt P19327); assay: Displacement of [3H]-8-OH-DPAT from 5-HT1A receptor in Sprague-Dawley rat cerebral cortex after 15 mins; format: tissue-based
T1 sequence (P19327 whole entry): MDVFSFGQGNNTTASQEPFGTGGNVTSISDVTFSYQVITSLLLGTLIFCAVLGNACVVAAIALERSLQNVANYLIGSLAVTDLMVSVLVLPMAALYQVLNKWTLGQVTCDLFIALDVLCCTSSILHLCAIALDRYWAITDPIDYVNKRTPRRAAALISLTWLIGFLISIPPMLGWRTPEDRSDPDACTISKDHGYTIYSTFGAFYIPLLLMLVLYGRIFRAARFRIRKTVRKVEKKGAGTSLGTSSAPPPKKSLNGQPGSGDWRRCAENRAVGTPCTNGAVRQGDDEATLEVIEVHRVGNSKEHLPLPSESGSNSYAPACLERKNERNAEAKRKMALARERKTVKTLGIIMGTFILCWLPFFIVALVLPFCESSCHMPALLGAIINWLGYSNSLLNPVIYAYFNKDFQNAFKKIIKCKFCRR

[2] = biological target: 5-hydroxytryptamine receptor 4 (Rattus norvegicus, UniProt Q62758); assay: Displacement of [3H]GR113808 from 5-HT4 receptor in Sprague-Dawley rat striatum after 30 mins
[3] = biological target: 5-hydroxytryptamine receptor 7 (Rattus norvegicus, UniProt P32305); assay: Displacement of [3H]-5-CT from 5-HT7 receptor in Sprague-Dawley rat hypothalamus after 120 mins
[4] = biological target: T2, 5-hydroxytryptamine receptor 3A (Rattus norvegicus, UniProt P35563); assay: Displacement of [3H]LY 278584 from 5-HT3 receptor in Sprague-Dawley rat cerebral cortex after 30 mins; format: tissue-based
T2 sequence (P35563 whole entry): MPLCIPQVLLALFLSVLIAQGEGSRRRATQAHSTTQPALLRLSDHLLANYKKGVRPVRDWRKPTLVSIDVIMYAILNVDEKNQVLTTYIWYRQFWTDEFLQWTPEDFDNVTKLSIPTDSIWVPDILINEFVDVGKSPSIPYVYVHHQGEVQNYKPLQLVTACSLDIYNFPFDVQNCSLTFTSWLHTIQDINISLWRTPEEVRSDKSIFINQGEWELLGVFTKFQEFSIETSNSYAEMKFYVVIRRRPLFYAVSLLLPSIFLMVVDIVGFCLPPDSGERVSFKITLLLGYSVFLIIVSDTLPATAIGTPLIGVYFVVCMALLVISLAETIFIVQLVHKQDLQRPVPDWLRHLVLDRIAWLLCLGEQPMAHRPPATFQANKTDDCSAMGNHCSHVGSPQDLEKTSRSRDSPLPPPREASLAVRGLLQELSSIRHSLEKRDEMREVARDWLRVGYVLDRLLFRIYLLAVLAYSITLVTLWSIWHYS

[5] = biological target: 5-hydroxytryptamine receptor 2A (Rattus norvegicus, UniProt P14842); assay: Displacement of [3H]ketanserin from 5-HT2A receptor in Sprague-Dawley rat frontal cortex after 15 mins; format: tissue-based
Mus musculus [6] = assay: Antinociceptive activity in CD-1 mouse assessed as reduction of formalin-induced paw licking activity at 3 mg/kg, ip administered 15 mins prior to formalin-challenge measured after 15 to 30 mins; format: functional, organism-based; set-up: dose 3 mg/kg
Albumin = Albumin (Homo sapiens, UniProt P02768); assay: Binding affinity to human serum albumin at 5 uM after 12 mins by HPLC-MS analysis relative to control; format: ADME; settings: isolated protein, 0.2 h
CYP2D6 = CYP2D6 (Homo sapiens, UniProt P10635); assay: Inhibition of human recombinant microsomal CYP2D6 using {3-[2-(N,N-diethyl-N-methylamino)ethyl]-7-methoxy-4-methylcoumarin} as substrate assessed as remaining activity at 10 uM after 30 mins by spectrofluorimetric analysis relative to control; format: ADME; settings: read-out: Activity
[7] = Half life in human liver microsomes at 1 to 5 uM by HPLC-MS analysis; format: ADME, Microsome
How it was run: (§1)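 Incubation mixtures pre-equilibrated at 37 °C with NADPH and MgCl2, then rat or human liver microsomes added to start the reaction. Aliquots were withdrawn and quenched at several time points, and percent parent remaining was measured by HPLC-MS and plotted against time. t1/2 was taken from the slope of peak area over time and used to calculate CLint.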

[8] = Intrinsic clearance in human liver microsomes at 1 to 5 uM by HPLC-MS analysis; format: ADME, Microsome; settings: read-out: CLH; how it was run: as §1
[9] = Intrinsic clearance in Sprague-Dawley rat liver microsomes at 1 to 5 uM by HPLC-MS analysis; format: ADME, Microsome; settings: read-out: CLH; how it was run: as §1
[10] = Half life in Sprague-Dawley rat liver microsomes at 1 to 5 uM by HPLC-MS analysis; format: ADME, Microsome; how it was run: as §1
Mus musculus [11] = species: Mus musculus; assay: Hypothermic activity in Swiss mouse assessed as change in rectal temperature after 60 mins; format: functional; settings: 1 h, read-out: MED
[12] = biological target: T3, 5-hydroxytryptamine receptor 1A (Homo sapiens, UniProt P08908); assay: Agonist activity at human 5-HT1A receptor expressed in human HeLa cells assessed as inhibition of forskolin-stimulated cAMP formation after 10 mins by RIA; format: functional, cell-based
T3 sequence (P08908 whole entry): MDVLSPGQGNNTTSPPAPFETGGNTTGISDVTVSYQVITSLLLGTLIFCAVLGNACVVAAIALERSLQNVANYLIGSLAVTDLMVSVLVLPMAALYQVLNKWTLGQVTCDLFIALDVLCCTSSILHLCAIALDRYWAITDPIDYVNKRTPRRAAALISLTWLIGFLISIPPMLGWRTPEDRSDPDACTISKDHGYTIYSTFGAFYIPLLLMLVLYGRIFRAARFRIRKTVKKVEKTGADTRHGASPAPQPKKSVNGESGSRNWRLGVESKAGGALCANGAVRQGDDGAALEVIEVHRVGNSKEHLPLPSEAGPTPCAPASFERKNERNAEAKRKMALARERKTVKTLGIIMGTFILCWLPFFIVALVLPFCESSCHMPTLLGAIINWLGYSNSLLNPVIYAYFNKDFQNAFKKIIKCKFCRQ

Mus musculus [13] = assay: Antinociceptive activity in CD-1 mouse assessed as reduction of formalin-induced paw licking activity at 100 mg/kg, ip administered 15 mins prior to formalin-challenge measured after 5 to 30 mins; format: functional, organism-based; set-up: dose 100 mg/kg
How it was run: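 Formalin injected intradermally in mice. Formalin-induced nociceptive behaviour is scored separately in the early and late phases of the test.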

Chain of 5-hydroxytryptamine receptor 7 (P32305 whole entry): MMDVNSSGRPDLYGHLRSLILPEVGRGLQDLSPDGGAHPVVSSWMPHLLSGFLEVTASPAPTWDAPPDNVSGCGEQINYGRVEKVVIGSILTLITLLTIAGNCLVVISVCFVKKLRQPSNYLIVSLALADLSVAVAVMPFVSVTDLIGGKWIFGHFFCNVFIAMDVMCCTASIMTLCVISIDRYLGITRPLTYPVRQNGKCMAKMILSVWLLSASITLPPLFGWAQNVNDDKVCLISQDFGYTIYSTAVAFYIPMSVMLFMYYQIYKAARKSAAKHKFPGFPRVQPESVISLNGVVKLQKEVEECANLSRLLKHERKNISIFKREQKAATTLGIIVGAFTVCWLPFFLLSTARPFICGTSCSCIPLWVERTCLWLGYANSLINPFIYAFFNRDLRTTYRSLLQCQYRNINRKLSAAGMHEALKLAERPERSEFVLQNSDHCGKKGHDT
Chain of Albumin (P02768 whole entry): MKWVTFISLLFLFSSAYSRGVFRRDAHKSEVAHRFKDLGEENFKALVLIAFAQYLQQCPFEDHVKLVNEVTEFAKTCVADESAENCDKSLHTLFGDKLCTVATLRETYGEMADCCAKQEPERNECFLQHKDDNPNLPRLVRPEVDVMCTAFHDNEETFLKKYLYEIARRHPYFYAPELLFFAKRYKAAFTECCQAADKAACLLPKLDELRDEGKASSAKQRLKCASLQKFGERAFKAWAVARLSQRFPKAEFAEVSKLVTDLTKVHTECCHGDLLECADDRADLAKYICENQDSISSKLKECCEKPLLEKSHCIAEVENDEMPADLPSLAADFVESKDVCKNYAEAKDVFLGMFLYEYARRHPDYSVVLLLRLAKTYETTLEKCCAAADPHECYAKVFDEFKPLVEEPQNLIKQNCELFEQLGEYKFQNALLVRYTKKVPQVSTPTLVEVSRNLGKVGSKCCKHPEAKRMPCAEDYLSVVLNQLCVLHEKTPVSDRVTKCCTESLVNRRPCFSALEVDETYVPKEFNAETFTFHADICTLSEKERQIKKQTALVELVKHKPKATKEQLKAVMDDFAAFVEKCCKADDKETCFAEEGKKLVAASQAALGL
Chain of 5-hydroxytryptamine receptor 2A (P14842 whole entry): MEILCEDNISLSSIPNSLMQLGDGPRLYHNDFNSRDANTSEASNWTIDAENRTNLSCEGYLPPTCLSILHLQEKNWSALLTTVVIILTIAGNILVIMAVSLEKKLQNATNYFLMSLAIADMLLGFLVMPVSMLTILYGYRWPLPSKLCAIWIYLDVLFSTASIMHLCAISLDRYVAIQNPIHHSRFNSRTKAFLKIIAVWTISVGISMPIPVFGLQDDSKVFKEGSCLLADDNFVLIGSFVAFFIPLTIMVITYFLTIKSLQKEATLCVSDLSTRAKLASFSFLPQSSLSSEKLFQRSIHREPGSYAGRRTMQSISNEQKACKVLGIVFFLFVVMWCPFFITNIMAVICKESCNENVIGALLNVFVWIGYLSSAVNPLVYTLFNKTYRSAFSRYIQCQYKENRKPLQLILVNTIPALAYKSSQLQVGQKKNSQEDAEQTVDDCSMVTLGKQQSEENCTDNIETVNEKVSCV
Chain of 5-hydroxytryptamine receptor 4 (Q62758 whole entry): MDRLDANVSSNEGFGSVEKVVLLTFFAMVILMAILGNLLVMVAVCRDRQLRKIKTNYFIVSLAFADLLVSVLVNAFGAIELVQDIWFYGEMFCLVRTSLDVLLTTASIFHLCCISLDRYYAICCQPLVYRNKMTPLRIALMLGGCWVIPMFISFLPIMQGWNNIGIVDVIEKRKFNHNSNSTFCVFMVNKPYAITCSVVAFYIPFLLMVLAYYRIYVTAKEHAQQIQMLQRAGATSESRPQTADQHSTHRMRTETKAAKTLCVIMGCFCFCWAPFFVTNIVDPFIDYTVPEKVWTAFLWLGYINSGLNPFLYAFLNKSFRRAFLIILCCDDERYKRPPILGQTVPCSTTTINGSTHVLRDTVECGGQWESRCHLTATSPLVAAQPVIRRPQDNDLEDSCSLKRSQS
Chain of CYP2D6 (P10635 whole entry): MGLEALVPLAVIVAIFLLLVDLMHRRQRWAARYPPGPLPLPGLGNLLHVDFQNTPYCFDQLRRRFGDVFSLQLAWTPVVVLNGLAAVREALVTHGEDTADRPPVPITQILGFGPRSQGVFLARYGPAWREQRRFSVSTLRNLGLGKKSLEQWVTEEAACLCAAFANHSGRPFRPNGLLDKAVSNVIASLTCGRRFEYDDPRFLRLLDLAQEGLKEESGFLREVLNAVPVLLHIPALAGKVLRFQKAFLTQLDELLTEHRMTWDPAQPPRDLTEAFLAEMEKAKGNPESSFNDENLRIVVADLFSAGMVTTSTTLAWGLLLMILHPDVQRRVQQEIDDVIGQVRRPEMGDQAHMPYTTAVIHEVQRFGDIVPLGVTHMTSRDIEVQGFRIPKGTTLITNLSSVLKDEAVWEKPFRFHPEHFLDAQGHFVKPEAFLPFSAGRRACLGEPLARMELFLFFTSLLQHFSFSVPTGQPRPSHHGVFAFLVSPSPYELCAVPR

Row | SMILES | Ki [1] | Ki [2] | Ki [3] | Ki [4] | Ki [5] | other results
1 | O=C1C2CCCN2C(=O)N1CCCCNCCOc1cccc(-c2ccccc2)c1 (centres undefined) | 72 nM |  |  |  |  | 
2 | COc1cc(COc2cc(N)c(Cl)cc2C(=O)CCC2CCN(CCNS(C)(=O)=O)CC2)cc(OC)c1 |  | 3.9 nM |  |  |  | 
3 | Cc1cccc(OCCNCCCCN2C(=O)C3CCCN3C2=O)c1C (centres undefined) | 45 nM | > 1000 nM | > 1000 nM | > 1000 nM | 310 nM | 
4 | Cl.O=C1C2CCCN2C(=O)N1CCCCNCCOc1ccccc1 (centres undefined) |  | > 1000 nM | > 1000 nM | > 1000 nM | > 1000 nM | Activity (Mus musculus [6]): Active; Activity (Albumin): 38%; activity at 0.5 h, 10 µM (CYP2D6): 24%; half-life at up to 5 µM [7]: 2.52 h; CLint scaled at up to 5 µM [8]: 4.1 mL/min/kg; CLint scaled at up to 5 µM [9]: 140 mL/min/kg; half-life at up to 5 µM [10]: 0.167 h; minimal effective dose (Mus musculus [11]): 2.5 mg/kg
5 | COc1ccccc1OCCNCCCCN1C(=O)C2CCCN2C1=O.Cl (centres undefined) | 4.8 nM | > 1000 nM | > 1000 nM | > 1000 nM | 267 nM | Activity (Mus musculus [6]): Active; Activity (Albumin): 25%; activity at 0.5 h, 10 µM (CYP2D6): 48%; half-life at up to 5 µM [7]: 3.95 h; CLint scaled at up to 5 µM [8]: 2.6 mL/min/kg; CLint scaled at up to 5 µM [9]: 145 mL/min/kg; half-life at up to 5 µM [10]: 0.162 h; minimal effective dose (Mus musculus [11]): 0.625 mg/kg; EC50 [12]: 23 nM
6 | O=C1C2CCCN2C(=O)N1CCCCNCCOc1ccccc1C(F)(F)F (centres undefined) | 510 nM |  |  |  |  | 
7 | N#Cc1ccc(OCCNCCCCN2C(=O)C3CCCN3C2=O)cc1 (centres undefined) | > 1000 nM |  |  |  |  | 
8 | O=C1C2CCCN2C(=O)N1CCCCNCCOc1ccccc1Br (centres undefined) | 62 nM |  |  |  |  | 
9 | CCc1cccc(OCCNCCCCN2C(=O)C3CCCN3C2=O)c1 (centres undefined) | 30 nM | > 1000 nM | > 1000 nM | > 1000 nM | > 1000 nM | 
10 | COc1ccc(OCCNCCCCN2C(=O)C3CCCN3C2=O)cc1 (centres undefined) | > 1000 nM |  |  |  |  | 
11 | CC(C)c1ccccc1OCCNCCCCN1C(=O)C2CCCN2C1=O (centres undefined) | 38 nM | > 1000 nM | > 1000 nM | > 1000 nM | 260 nM | 
12 | O=C1C2CCCN2C(=O)N1CCCCNCCOc1cccc(C(F)(F)F)c1 (centres undefined) | 38.9 nM |  |  |  |  | 
13 | O=C1C2CCCN2C(=O)N1CCCCNCCOc1ccc(-c2ccccc2)cc1 (centres undefined) | > 1000 nM |  |  |  |  | 
14 | COc1cc(F)ccc1OCCNCCCCN1C(=O)C2CCCN2C1=O (centres undefined) | 37.4 nM | > 1000 nM | > 1000 nM | > 1000 nM | > 1000 nM | 
15 | NCCc1c[nH]c2ccc(C(N)=O)cc12 |  |  | 1.8 nM |  |  | 
16 | O=C1C2CCCN2C(=O)N1CCCCNCCOc1ccc2ccccc2c1 (centres undefined) | 41 nM | > 1000 nM | > 1000 nM | > 1000 nM | 422 nM | 
17 | N#Cc1cccc(OCCNCCCCN2C(=O)C3CCCN3C2=O)c1 (centres undefined) | > 1000 nM |  |  |  |  | 
18 | O=C1C2CCCN2C(=O)N1CCCCNCCOc1ccc(C(F)(F)F)cc1 (centres undefined) | > 1000 nM |  |  |  |  | 
19 | O=C1C2CCCN2C(=O)N1CCCCNCCOc1cccc(Br)c1 (centres undefined) | 52 nM | > 1000 nM | > 1000 nM | > 1000 nM | 514 nM | 
20 | O=C1C2CCCN2C(=O)N1CCCCNCCOc1ccccc1-c1ccccc1 (centres undefined) | 26 nM | > 1000 nM | 101 nM | > 1000 nM | > 1000 nM | 
21 | COc1ccccc1CNCCCCN1C(=O)C2CCCN2C1=O (centres undefined) | > 1000 nM |  |  |  |  | 
22 | O=C1C2CCCN2C(=O)N1CCCCNCCOc1cccc2c1CCCC2 (centres undefined) | 38 nM | > 1000 nM | > 1000 nM | > 1000 nM | 49 nM | 
23 | NCC1(CC(=O)O)CCCCC1 |  |  |  |  |  | Activity (Mus musculus [13]): Active
24 | COc1ccc(OCCNCCCCN2C(=O)C3CCCN3C2=O)c2ccccc12 (centres undefined) | 27 nM | > 1000 nM | 301 nM | > 1000 nM | > 1000 nM | 
25 | O=C1C2CCCN2C(=O)N1CCCCNCCOc1cccc2cccnc12 (centres undefined) | 44 nM | > 1000 nM | 15 nM | > 1000 nM | > 1000 nM | 
26 | O=C1C2CCCN2C(=O)N1CCCCNCCOc1ccc(Br)cc1 (centres undefined) | > 1000 nM |  |  |  |  | 
27 | Cl.O=C1C2CCCN2C(=O)N1CCCCNCCOc1cccc2ccccc12 (centres undefined) |  | > 1000 nM |  | > 1000 nM | 41 nM | Activity (Mus musculus [6]): Active; Activity (Albumin): 60%; activity at 0.5 h, 10 µM (CYP2D6): 6%; half-life at up to 5 µM [7]: 2.05 h; CLint scaled at up to 5 µM [8]: 5.1 mL/min/kg; CLint scaled at up to 5 µM [9]: 171 mL/min/kg; half-life at up to 5 µM [10]: 0.135 h; minimal effective dose (Mus musculus [11]): 10 mg/kg; EC50 [12]: 45 nM
28 | CCc1ccc(OCCNCCCCN2C(=O)C3CCCN3C2=O)cc1 (centres undefined) | 742 nM |  |  |  |  | 
29 | N#Cc1ccccc1OCCNCCCCN1C(=O)C2CCCN2C1=O (centres undefined) | > 1000 nM |  |  |  |  | 
30 | COc1cccc(OCCNCCCCN2C(=O)C3CCCN3C2=O)c1 (centres undefined) | 34 nM | > 1000 nM | > 1000 nM | > 1000 nM | > 1000 nM | 

Source: ChEMBL document CHEMBL2429786, “New serotonin 5-HT1A receptor agonists endowed with antinociceptive activity in vivo” (J Med Chem, 2013)
